{"source": "paper PMC3889329", "about": "(Diabetes Therapy, 2013)", "key": {"[1]": {"tested_on": "patients with type 2 diabetes mellitus", "assay": "Oral glucose tolerance test, glucose AUEC1-5", "type": "in vivo, human", "conditions": "for Glucose AUEC1–5, change from baseline to day 9: baseline day −1", "how_it_was_run": "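For the OGTT, 75 g glucose solution was given after an overnight fast on days −1, 1 and 9, with the test compound or placebo given orally once daily. Glucose AUEC was calculated over 1–5 h after OGTT. Change is from baseline on day −1. Patients were randomized 3:1 to active or placebo per dose group. Analysis was descriptive.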"}, "[2]": {"tested_on": "patients with type 2 diabetes mellitus", "assay": "Urinary glucose excretion", "type": "in vivo, human", "conditions": "day 1", "how_it_was_run": "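All urine was collected over 24 h on days −2, −1, 1, 8 and 9, extended to 48 h after day 1 and 72 h after day 9. Ae0–24 was measured after a single dose with OGTT (75 g glucose, day 1) and after multiple daily doses, fasting (day 8) or with OGTT (day 9). Results are mean (SD) for the treated set.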"}, "SGLT2": {"tested_on": "SGLT2", "conditions": "in vitro, cited from earlier work"}}}
{"smiles": "OC[C@H]1O[C@@H](c2ccc(Cl)c(Cc3ccc(O[C@H]4CCOC4)cc3)c2)[C@H](O)[C@@H](O)[C@@H]1O", "note": "[Empagliflozin]", "values": [{"measurement": "Mean (SD) glucose AUEC1–5, Day 9", "setting": "[1]; 2.5 mg qd, after OGTT", "value": "713 (216) mg h/dL"}, {"measurement": "Glucose AUEC1–5, change from baseline to day 9", "setting": "[1]; 2.5 mg qd, after OGTT", "value": 23.1, "unit": "%"}, {"measurement": "Glucose AUEC1–5, change from baseline to day 9", "setting": "[1]; 10 mg qd, after OGTT", "value": 27.5, "unit": "%"}, {"measurement": "Mean (SD) glucose AUEC1–5, Day 9", "setting": "[1]; 10 mg qd, n = 8, after OGTT", "value": "655 (144) mg h/dL"}, {"measurement": "Mean (SD) glucose AUEC1–5, Day 9", "setting": "[1]; 25 mg qd, after OGTT", "value": "679 (109) mg h/dL"}, {"measurement": "Glucose AUEC1–5, change from baseline to day 9", "setting": "[1]; 25 mg qd, after OGTT", "value": 23.0, "unit": "%"}, {"measurement": "Mean (SD) glucose AUEC1–5, Day 9", "setting": "[1]; 100 mg qd, after OGTT", "value": "817 (126) mg h/dL"}, {"measurement": "Glucose AUEC1–5, change from baseline to day 9", "setting": "[1]; 100 mg qd, after OGTT", "value": 22.9, "unit": "%"}, {"measurement": "Amount of glucose excreted in the urine over 24 h (Ae0–24)", "setting": "[2]; 2.5 mg single dose, OGTT conditions", "value": 46.3, "unit": "g"}, {"measurement": "Increase in UGE with fourfold dose increase from 2.5 to 10 mg", "setting": "[2]; single dose", "value": "more than a twofold increase"}, {"measurement": "Increase in UGE with fourfold dose increase from 25 to 100 mg", "setting": "[2]; single dose", "value": "~1.2", "unit": "fold"}, {"measurement": "pIC50 (SE), inhibition of SGLT2", "setting": "SGLT2", "value": 8.5}, {"measurement": "IC50", "setting": "SGLT2; read-out: IC50, inhibition of SGLT2", "value": 3.1, "unit": "nM"}]}
